Assay results reported in ChEMBL document CHEMBL4229344 (Eur J Med Chem, 2018).

Tests used:
[1] = target: Dual specificity tyrosine-phosphorylation-regulated kinase 1B (Homo sapiens) (UniProt Q9Y463); assay: Binding affinity to wild-type human full length DYRK1B (M1 to S629 residues) expressed in bacterial expression system assessed as residual binding level at 1 uM by Kinomescan method relative to control
Outline: (§1)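 KINOMEscan competition binding against 468 purified kinases/mutants, test compound at 1 µM; residual binding relative to control.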

[2] = target: Cyclin-dependent kinase 11A (Homo sapiens) (UniProt Q9UQ88); assay: Binding affinity to wild-type human partial length CDC2L2 (D391 to K730 residues) expressed in bacterial expression system assessed as residual binding level at 1 uM by Kinomescan method relative to control
[3] = system: ALK tyrosine kinase receptor (Homo sapiens), Q9UM73 [C1156Y]; assay: Binding affinity to wild-type human partial length ALK C1156Y mutant (I1088 to E1409 residues) expressed in mammalian expression system assessed as residual binding level at 1 uM by Kinomescan method relative to control
Outline: (§2)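 Single-concentration KINOMEscan (DiscoverX) binding screen at 1 μM against a panel of 468 purified kinases and mutants. The read-out is binding relative to control.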

[4] = target: Casein kinase I isoform gamma-1 (Homo sapiens) (UniProt Q9HCP0); assay: Binding affinity to wild-type human partial length CSNK1G1 (T15 to S353 residues) expressed in bacterial expression system assessed as residual binding level at 1 uM by Kinomescan method relative to control
[5] = target: Mitogen-activated protein kinase kinase kinase kinase 3 (Homo sapiens) (UniProt Q8IVH8); assay: Binding affinity to wild-type human partial length MAP4K3 (M1 to D301 residues) expressed in bacterial expression system assessed as residual binding level at 1 uM by Kinomescan method relative to control
[6] = Cytotoxicity against mouse BA/F3 cells after 72 hrs by CellTiter-Glo or CCK-8 assay; assay type: cell-based, BaF3
Outline: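 Parental BaF3 or IL-3-independent TEL-kinase BaF3 lines, made by retroviral infection and puromycin selection, grown in RPMI 1640 with 10% FBS. Cells seeded at 1–3 × 10^4 cells/mL with serial compound concentrations for 72 h. Viability read by CellTiter-Glo luminescence or CCK-8 absorbance at 450/655 nm and normalised to DMSO. GI50 obtained by triplicate testing with linear regression. Selectivity is the ratio of the two GI50 values.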

[7] = target: Serine/threonine-protein kinase Nek6 (Homo sapiens) (UniProt Q9HC98); assay: Binding affinity to wild-type human full length NEK6 (M8 to T313 residues) expressed in bacterial expression system assessed as residual binding level at 1 uM by Kinomescan method relative to control; outline: as §2
[8] = target: Rhodopsin kinase GRK1 (Homo sapiens) (UniProt Q15835); assay: Binding affinity to wild-type human full length GRK1 (M1 to S563 residues) expressed in mammalian expression system assessed as residual binding level at 1 uM by Kinomescan method relative to control
Outline: (§3)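 Single-concentration (1 μM) competition-binding screen run by KINOMEscan against a panel of 468 purified kinases and mutants. The read-out is the relative binding activity of the test compound to each kinase.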

[9] = target: Serine/threonine-protein kinase TNNI3K (Homo sapiens) (UniProt Q59H18); assay: Binding affinity to wild-type human full length TNNI3K (M1 to S835 residues) expressed in bacterial expression system assessed as residual binding level at 1 uM by Kinomescan method relative to control; outline: as §2
[10] = target: Discoidin domain-containing receptor 2 (Homo sapiens) (UniProt Q16832); assay: Binding affinity to wild-type human partial length DDR2 (V555 to E855 residues) expressed in mammalian expression system assessed as residual binding level at 1 uM by Kinomescan method relative to control
Outline: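 Kinome-wide competition binding screen against a panel of 468 purified kinases/mutants, with the test compound at a single concentration of 1 μM. Read-out is the relative binding activity of each kinase in the presence of compound.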

[11] = target: Tyrosine-protein kinase Mer (Homo sapiens) (UniProt Q12866); assay: Binding affinity to wild-type human partial length MERTK (R557 to L884 residues) expressed in bacterial expression system assessed as residual binding level at 1 uM by Kinomescan method relative to control
[12] = target: AP2-associated protein kinase 1 (Homo sapiens) (UniProt Q2M2I8); assay: Binding affinity to human wild-type AAK1 (G25 to L333 residues) expressed in bacterial expression system assessed as residual binding level at 1 uM by Kinomescan method relative to control; outline: as §3
[13] = target: Serine/threonine-protein kinase N1 (Homo sapiens) (UniProt Q16512); assay: Binding affinity to wild-type human partial length PKN1 (E598 to C948 residues) expressed in bacterial expression system assessed as residual binding level at 1 uM by Kinomescan method relative to control
[14] = system: Tyrosine-protein kinase ABL1 (Homo sapiens), P00519 [F317I]; assay: Binding affinity to human non-phosphorylated ABL1 F317I mutant (S229 to K512 residues) expressed in mammalian expression system assessed as residual binding level at 1 uM by Kinomescan method relative to control
Outline: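 Kinome-wide single-concentration binding screen (KINOMEscan) at 1 μM against a panel of 468 purified kinases and mutants. Read-out is relative binding of each kinase compared with control. Selectivity across the panel was summarised as an S(10) score.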

[15] = system: EOL1; assay: Antitumor activity against human EOL-1 cells engrafted in ip dosed NOD-SCID mouse assessed as reduction of cell density in bone marrow administered 3 weeks post cell inoculation by FACS analysis; assay type: functional, organism-based
Outline: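 Daily i.p. dosing started 3 weeks after inoculation at 7.5, 15 or 30 mg/kg/day. Mice monitored daily and euthanized when moribund or at hind-limb paralysis. Bone marrow cells, after red-cell lysis, stained with PE anti-HLA-ABC and counted by flow cytometry.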

[16] = system: EOL1; assay: Antitumor activity against human EOL-1 cells xenografted in nu/nu mouse assessed as tumor growth inhibition at 100 mg/kg/day, ip; assay type: functional; settings: read-out: TGI
Outline: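 Female nu/nu mice (6 weeks) given subcutaneous right-flank injection of 5 million EOL-1 cells in PBS/Matrigel 1:1. At 200–400 mm3 tumors, randomized to groups of 6 and dosed daily i.p. for 14 days at 25, 50 or 100 mg/kg/d in 0.5% methylcellulose/0.4% Tween80. Tumor volume = W²×L/2, measured daily.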

[17] = target: Serine/threonine-protein kinase RIO2 (Homo sapiens) (UniProt Q9BVS4); assay: Binding affinity to wild-type human partial length RIOK2 (M1 to D313 residues) expressed in mammalian expression system assessed as residual binding level at 1 uM by Kinomescan method relative to control
Outline: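 KINOMEscan competition binding against a panel of 468 purified kinases/mutants, compound tested at 1 μM; readout is relative binding activity versus control.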

[18] = target: SRSF protein kinase 1 (Homo sapiens) (UniProt Q96SB4); assay: Binding affinity to wild-type human full length SRPK1 (M1 to S655 residues) expressed in bacterial expression system assessed as residual binding level at 1 uM by Kinomescan method relative to control; outline: as §1
[19] = target: Ephrin type-B receptor 6 (Homo sapiens) (UniProt O15197); assay: Binding affinity to wild-type human partial length EPHB6 (Q634 to P948 residues) expressed in mammalian expression system assessed as residual binding level at 1 uM by Kinomescan method relative to control

Chain of Serine/threonine-protein kinase Nek6 (Homo sapiens) (Q9HC98 whole entry, the tested form may be a part): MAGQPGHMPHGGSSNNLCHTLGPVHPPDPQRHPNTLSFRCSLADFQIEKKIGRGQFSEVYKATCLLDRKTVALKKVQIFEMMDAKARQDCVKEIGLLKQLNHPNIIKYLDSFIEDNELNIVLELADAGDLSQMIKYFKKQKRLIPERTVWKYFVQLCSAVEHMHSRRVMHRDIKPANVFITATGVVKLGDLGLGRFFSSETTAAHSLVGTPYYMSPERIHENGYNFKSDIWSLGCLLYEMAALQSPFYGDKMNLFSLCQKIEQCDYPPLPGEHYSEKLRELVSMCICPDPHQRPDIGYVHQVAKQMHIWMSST
Chain of Tyrosine-protein kinase ABL1 (Homo sapiens), P00519 [F317I] (P00519 whole entry F317I, the tested form may be a part): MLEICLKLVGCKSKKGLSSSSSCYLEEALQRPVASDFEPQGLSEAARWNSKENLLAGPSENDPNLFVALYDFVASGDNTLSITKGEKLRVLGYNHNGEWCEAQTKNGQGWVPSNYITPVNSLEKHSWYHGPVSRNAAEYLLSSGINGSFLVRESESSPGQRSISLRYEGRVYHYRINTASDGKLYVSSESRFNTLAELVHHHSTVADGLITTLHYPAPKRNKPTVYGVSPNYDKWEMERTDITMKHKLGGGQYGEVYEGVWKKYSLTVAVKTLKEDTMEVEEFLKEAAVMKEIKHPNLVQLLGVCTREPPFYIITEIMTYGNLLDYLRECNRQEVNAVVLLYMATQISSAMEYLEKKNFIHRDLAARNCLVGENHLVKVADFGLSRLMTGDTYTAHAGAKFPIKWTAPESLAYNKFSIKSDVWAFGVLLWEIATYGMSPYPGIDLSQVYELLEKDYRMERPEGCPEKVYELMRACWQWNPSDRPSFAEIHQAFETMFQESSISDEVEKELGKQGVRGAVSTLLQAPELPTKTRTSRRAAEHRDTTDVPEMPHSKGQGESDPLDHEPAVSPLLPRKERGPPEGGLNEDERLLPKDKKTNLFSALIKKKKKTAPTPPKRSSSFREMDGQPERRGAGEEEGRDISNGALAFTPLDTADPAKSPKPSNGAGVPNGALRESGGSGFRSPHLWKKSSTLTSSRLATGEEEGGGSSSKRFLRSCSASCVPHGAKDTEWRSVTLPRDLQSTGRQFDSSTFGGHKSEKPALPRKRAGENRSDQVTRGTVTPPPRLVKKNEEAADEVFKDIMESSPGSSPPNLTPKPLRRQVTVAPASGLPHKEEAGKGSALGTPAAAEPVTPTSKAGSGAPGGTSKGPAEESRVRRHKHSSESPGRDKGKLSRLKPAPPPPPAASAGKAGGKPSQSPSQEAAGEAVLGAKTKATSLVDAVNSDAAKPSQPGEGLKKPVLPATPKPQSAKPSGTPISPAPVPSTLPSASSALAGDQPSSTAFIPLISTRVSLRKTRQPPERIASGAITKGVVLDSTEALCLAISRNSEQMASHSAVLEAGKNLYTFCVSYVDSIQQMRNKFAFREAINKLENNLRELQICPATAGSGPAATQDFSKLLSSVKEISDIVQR
Chain of Cyclin-dependent kinase 11A (Homo sapiens) (Q9UQ88 whole entry, the tested form may be a part): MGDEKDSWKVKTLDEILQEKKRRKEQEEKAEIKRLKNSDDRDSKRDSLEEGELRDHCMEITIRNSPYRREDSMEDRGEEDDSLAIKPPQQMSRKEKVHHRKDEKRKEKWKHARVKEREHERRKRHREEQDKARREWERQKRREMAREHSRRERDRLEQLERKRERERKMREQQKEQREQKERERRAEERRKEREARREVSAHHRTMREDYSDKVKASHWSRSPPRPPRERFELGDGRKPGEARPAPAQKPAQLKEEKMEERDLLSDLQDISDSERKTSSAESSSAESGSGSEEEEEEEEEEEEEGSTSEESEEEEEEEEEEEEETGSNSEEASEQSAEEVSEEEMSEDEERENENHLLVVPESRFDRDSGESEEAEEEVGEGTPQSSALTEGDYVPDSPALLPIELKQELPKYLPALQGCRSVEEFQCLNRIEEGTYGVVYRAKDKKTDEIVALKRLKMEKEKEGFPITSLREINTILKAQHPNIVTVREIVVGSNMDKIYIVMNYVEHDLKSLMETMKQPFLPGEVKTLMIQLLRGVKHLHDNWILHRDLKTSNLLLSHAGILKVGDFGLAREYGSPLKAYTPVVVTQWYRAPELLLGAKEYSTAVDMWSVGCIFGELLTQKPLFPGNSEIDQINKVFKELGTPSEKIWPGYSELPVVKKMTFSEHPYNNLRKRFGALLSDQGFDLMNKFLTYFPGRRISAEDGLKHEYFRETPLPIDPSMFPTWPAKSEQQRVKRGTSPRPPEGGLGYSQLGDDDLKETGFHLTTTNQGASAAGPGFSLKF
Chain of Serine/threonine-protein kinase N1 (Homo sapiens) (Q16512 2-942 limits assumed): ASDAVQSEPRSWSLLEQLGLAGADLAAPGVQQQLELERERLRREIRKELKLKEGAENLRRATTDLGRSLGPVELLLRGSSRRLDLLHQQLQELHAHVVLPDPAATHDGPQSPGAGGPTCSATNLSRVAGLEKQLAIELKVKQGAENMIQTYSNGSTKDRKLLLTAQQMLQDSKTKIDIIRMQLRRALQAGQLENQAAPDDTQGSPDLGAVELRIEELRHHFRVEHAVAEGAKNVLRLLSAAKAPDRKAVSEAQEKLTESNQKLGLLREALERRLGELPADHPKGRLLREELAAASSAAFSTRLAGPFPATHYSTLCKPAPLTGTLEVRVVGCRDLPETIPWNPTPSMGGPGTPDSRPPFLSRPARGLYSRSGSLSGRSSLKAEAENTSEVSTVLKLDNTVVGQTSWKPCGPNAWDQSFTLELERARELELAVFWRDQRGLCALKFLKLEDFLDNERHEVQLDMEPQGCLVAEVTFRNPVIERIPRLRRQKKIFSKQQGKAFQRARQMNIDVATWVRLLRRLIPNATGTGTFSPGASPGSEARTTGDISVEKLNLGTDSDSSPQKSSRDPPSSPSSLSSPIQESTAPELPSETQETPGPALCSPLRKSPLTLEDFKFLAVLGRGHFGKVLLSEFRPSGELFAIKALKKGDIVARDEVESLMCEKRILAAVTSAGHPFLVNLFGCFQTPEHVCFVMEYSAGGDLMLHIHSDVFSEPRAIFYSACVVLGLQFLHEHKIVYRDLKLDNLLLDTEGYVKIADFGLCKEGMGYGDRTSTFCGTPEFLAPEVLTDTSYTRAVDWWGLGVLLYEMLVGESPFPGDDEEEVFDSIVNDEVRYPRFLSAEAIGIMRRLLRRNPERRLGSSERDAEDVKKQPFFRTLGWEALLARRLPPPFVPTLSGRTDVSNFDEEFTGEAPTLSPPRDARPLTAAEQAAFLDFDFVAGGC
Chain of Discoidin domain-containing receptor 2 (Homo sapiens) (Q16832 whole entry, the tested form may be a part): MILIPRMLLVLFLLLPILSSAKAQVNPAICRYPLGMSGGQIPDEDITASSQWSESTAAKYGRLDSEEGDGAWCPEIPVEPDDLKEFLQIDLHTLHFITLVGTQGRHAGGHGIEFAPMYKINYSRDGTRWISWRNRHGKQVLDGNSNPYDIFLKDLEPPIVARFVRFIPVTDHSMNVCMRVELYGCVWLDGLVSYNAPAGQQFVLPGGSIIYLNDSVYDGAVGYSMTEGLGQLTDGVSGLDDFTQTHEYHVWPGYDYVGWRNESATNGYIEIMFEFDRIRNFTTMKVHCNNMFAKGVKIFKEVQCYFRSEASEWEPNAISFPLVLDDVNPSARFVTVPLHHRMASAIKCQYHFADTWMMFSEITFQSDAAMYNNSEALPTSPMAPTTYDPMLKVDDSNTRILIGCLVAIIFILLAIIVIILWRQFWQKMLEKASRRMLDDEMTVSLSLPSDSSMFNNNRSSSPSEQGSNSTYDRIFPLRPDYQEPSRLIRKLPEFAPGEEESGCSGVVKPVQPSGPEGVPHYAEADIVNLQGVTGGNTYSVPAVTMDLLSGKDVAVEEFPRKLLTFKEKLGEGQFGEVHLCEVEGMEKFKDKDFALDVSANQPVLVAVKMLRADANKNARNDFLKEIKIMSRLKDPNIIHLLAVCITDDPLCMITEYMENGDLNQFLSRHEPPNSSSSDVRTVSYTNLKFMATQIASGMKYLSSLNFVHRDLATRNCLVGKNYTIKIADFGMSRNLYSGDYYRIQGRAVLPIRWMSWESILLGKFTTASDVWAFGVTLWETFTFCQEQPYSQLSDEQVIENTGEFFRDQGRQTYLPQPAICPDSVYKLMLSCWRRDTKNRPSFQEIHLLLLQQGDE
Chain of Rhodopsin kinase GRK1 (Homo sapiens) (Q15835 whole entry, the tested form may be a part): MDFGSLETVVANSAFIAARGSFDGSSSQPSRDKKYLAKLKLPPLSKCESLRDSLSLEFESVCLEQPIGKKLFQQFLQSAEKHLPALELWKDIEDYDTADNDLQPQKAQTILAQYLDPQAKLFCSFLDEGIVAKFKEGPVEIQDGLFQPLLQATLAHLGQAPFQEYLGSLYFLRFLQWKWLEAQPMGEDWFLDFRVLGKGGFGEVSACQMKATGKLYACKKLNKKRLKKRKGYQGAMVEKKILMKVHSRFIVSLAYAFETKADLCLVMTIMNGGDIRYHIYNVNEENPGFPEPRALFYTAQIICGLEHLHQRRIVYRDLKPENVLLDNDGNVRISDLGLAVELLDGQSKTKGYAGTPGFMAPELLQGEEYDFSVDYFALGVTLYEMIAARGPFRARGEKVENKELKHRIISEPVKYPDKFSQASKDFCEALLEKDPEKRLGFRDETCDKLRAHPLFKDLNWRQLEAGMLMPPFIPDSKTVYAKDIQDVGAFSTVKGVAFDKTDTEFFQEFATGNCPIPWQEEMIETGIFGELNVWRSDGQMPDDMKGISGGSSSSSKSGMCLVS
Chain of Casein kinase I isoform gamma-1 (Homo sapiens) (Q9HCP0 whole entry, looked up, the tested form may be a part, canonical isoform): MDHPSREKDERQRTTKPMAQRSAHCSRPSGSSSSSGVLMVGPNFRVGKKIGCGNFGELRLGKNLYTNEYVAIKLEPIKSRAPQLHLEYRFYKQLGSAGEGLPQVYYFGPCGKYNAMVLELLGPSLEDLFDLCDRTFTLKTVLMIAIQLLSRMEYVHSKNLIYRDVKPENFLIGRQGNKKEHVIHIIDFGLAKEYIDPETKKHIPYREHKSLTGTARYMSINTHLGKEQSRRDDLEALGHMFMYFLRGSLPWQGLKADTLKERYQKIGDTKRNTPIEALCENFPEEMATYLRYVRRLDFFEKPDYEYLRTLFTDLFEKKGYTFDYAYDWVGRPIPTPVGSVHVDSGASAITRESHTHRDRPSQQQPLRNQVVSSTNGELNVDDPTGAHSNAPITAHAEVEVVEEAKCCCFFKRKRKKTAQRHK

## Cc1ccc(NC(=O)c2ccc(CN(CCN(C)C)C(=O)c3cccnc3)cc2)cc1Nc1nccc(-c2cccnc2)n1
[1]
  Activity: 51%
[2]
  Activity: 96%
[3]
  Activity: 100%
[4]
  Activity: 90%
[5]
  Activity: 93%
[6]
  GI50 at 72 h: > 10 µM
[7]
  Activity: 90%
[8]
  Activity: 96%
[9]
  Activity: 100%
[10]
  Activity: 33%
[11]
  Activity: 100%
[12]
  Activity: 100%
[13]
  Activity: 100%
[14]
  Activity: 94%
[15]
  Activity: Dose-dependent effect
[16]
  inhibition in vivo at 100 mg/kg/day: 100%
[17]
  Activity: 87%
[18]
  Activity: 92%
[19]
  Activity: 100%
